Data set [1] can be described thus: Inhibition of Respiratory syncytial virus B WST RNA-directed RNA polymerase L infected in human Hep2 cells assessed as reduction in virus-induced cytopathic effect measured after 6 days by resazurin dye based fluorescence assay. Particulars: HEp-2, 144 h. The format is cell-based. The gist of the method: (§1)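 Read-out is cytopathic effect of RSV infection in HEp-2 cells. IC50 is the concentration reducing CPE by 50%. Values averaged from 2 experiments.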
A general note: Damage to the host cells serves as the signal in cytopathic effect assays.

Data set [2] in a line: Cytotoxicity against human Hep2 cells. The format is cell-based. The following applies: HEp-2 cells.
Data set [3] can be described thus: Inhibition of RSV A2 RNA-directed RNA polymerase L infected in human Hep2 cells assessed as reduction in virus-induced cytopathic effect measured after 5 days by resazurin dye based fluorescence assay. Type of data set: cell-based. Particulars: human respiratory syncytial virus, HEp-2, 120 h. In a few lines: as §1
In data set [4] the target is Phosphoprotein (Human respiratory syncytial virus A (strain A2)) (UniProt P03421). The data set is described as follows: (§2) Inhibition of Respiratory syncytial virus A2 protein P by luciferase reporter-based RSV minigenome assay. (In general: In a reporter assay the amount or activity of a reporter protein is the signal.)
Chain of Phosphoprotein (Human respiratory syncytial virus A (strain A2)) (P03421 whole entry): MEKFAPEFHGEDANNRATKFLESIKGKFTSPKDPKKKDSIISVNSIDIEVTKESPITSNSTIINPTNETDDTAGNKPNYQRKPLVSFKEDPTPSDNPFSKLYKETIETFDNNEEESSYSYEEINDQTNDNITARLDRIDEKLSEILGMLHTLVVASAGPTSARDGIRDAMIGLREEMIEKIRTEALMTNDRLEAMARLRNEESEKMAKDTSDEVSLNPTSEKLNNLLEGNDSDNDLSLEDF
The target of the next data set is Phosphoprotein (Human respiratory syncytial virus A (strain A2), UniProt P03421). The data set is described as §2.
Chain of Phosphoprotein (P03421 whole entry): as above
In data set [5] the test system is Human respiratory syncytial virus A2. The data set is described as follows: Inhibition of Respiratory syncytial virus A2 RNA-directed RNA polymerase L by luciferase reporter-based RSV minigenome assay.
The subject of data set [6] is Human respiratory syncytial virus A strain Long. As to the kind of experiment: Antiviral activity against human respiratory syncytial virus A strain long infected in cotton rat assessed as reduction in NS1 expression administered intranasally pretreated for 4 hrs followed by viral infection measured after 4 days by RT-qPCR analysis. Type of data set: functional. (Quantitative PCR measures a nucleic acid by following its amplification.)

A short description of data set [7]: Antiviral activity against human respiratory syncytial virus A strain long infected in cotton rat assessed as reduction in plaque forming units in lungs at 0.33 to 3.3 mg/ml administered intranasally pretreated for 4 hrs followed by viral infection measured after 4 days. The format is functional.
In data set [8] the test system is Human respiratory syncytial virus A2. The data set is described as follows: Antiviral activity against Respiratory syncytial virus A2 infected in human Hep2 cells at 0.001 to 3.125 ug/ml after 6 passages. Type of data set: functional, cell-based.
For data set [9], the target named is T1, Nucleoprotein (Human respiratory syncytial virus A (strain A2)) (UniProt P03418).
T1 sequence (whole entry): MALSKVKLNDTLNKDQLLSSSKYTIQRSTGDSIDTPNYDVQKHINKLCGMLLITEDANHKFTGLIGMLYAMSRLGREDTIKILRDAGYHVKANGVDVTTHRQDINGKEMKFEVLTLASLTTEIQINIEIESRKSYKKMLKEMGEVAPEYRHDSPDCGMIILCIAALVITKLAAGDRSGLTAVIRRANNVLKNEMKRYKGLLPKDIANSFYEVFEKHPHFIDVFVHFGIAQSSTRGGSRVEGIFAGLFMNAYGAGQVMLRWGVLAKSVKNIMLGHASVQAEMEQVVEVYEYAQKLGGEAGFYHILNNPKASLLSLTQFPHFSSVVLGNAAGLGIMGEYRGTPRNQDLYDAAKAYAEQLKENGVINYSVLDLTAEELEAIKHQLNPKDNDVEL
As to the kind of experiment: (§3) Inhibition of Respiratory syncytial virus A2 protein N by luciferase reporter-based RSV minigenome assay.

The target in a further data set is T2, Nucleoprotein (Human respiratory syncytial virus A (strain A2), UniProt P03418).
T2 sequence (P03418 whole entry): T1 sequence (whole entry)
The description is as §3.

For data set [10], the target named is T3, Protein M2-1 (Human respiratory syncytial virus A (strain A2)) (UniProt P04545).
T3 sequence (whole entry): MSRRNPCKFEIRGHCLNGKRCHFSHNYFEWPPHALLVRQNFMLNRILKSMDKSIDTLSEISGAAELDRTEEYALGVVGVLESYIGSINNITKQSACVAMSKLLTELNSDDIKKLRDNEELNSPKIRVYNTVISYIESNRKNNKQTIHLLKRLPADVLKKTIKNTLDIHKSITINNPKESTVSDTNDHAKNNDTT
As to the kind of experiment: Inhibition of Respiratory syncytial virus A2 M2-1 by luciferase reporter-based RSV minigenome assay.

The test system of data set [11] is Human respiratory syncytial virus A strain Long. As to the kind of experiment: Antiviral activity against human respiratory syncytial virus A strain long infected in cotton rat assessed as reduction in lung viral load administered intranasally pretreated for 4 hrs followed by viral infection measured after 4 days by plaque assay. The format is functional.

Activity calls are given as the source filed them. The rule behind the calls is not given here. Where only a bound is given, the exact number is not on record here.

In the case of `Cc1ccc(C(=O)Nc2ccc(C(=O)N3CCc4cc(-c5nc6ccccc6[nH]5)sc4-c4ccccc43)cc2)c(N2CC3(CCOCC3)C2)n1`, the results for the concentration for half-maximal inhibition (IC50) in data set [1] and in [3] were 5.2 to 13.1 nM and 0.3 to 0.8 nM, respectively. In data set [2], the cytotoxic concentration (CC50) was greater than 14600 nM.
Taken in the same sequence, the figures for `O=C(Nc1ccc(C(=O)N2CCc3cc(-c4nc5cc(Cl)ccc5[nH]4)sc3-c3ccccc32)cc1)c1cccnc1N1CC2(CCOCC2)C1` were 161 nM, 1.6 nM and greater than 14200 nM.
Taken in the same sequence, the figures for `O=C(Nc1ccc(C(=O)N2CCc3cc(-c4cc5ccccc5[nH]4)sc3-c3ccccc32)cc1)c1cccnc1N1CC2(CCOCC2)C1` were 1020 nM, 1.5 nM and greater than 15000 nM.
For `Cc1cnc(N2CC3(CCOCC3)C2)c(C(=O)Nc2ccc(C(=O)N3CCc4cc(-c5nc6ccccc6[nH]5)sc4-c4ccccc43)cc2)c1`, in that order: 5.2 nM, 0.5 nM and greater than 14600 nM.
Take `Cc1cnc(N2CC3(CCOCC3)C2)c(C(=O)Nc2ccc(C(=O)N3CCc4cc(-c5ncc(C)[nH]5)sc4-c4ccccc43)cc2)c1`: the IC50 in data set [1] stood at 3.3 nM; in data set [3], 0.7 nM. The molecule also gave a CC50 in data set [2] greater than 15500 nM.
For `O=C(Nc1ccc(C(=O)N2CCc3cc(-c4nc5cncnc5[nH]4)sc3-c3ccccc32)cc1)c1cccnc1N1CC2(CCOCC2)C1`, in that order: greater than 1500 nM, 13.1 nM and greater than 14900 nM.
For `Cc1cnc(N2CC3(CCOCC3)C2)c(C(=O)Nc2ccc(C(=O)N3CCc4cc(-c5cc6ccccn6n5)sc4-c4ccccc43)cc2)c1`, in that order: 8.1 nM, 0.7 nM and greater than 14600 nM.
Taken in the same sequence, the figures for `O=C(Nc1ccc(C(=O)N2CCc3cc(-c4nc5cnccc5[nH]4)sc3-c3ccccc32)cc1)c1cccnc1N1CC2(CCOCC2)C1` were 844 nM, 7.6 nM and greater than 14900 nM.
In the case of `O=C(Nc1ccc(C(=O)N2CCc3cc(-c4nc5c(F)cccc5[nH]4)sc3-c3ccccc32)cc1)c1cccnc1N1CC2(CCOCC2)C1`, the IC50 in [1] worked out at 90.9 nM; in data set [3], 1.6 nM. For the same molecule, the CC50 in [2] is greater than 14600 nM.
Taken in the same sequence, the figures for `COc1ccc(C(=O)Nc2ccc(C(=O)N3CCc4cc(-c5nc6ccccc6[nH]5)sc4-c4ccccc43)cc2)c(N2CC3(CCOCC3)C2)n1` were 37.8 nM, 0.5 nM and greater than 14300 nM.
Regarding `Cc1cnc(N2CC3(CCOCC3)C2)c(C(=O)Nc2ccc(C(=O)N3CCc4cc(-c5nc6cccc(F)c6[nH]5)sc4-c4ccccc43)cc2)c1`, the 50% inhibitory concentration (IC50) amounted to 2.1 nM in data set [1], 2 nM against Phosphoprotein, 1.4 nM in [3] and 2 nM against Nucleoprotein. In addition, the inhibition entry in [4], in data set [5], in data set [9] and in data set [10] was “Dose-dependent effect” throughout. The same molecule yielded a CC50 in [2] greater than 14300 nM. Besides, the results for the Activity entry in [6] and in data set [7] were “Dose-dependent effect” and less than 2.3 log10PFU, respectively. Moreover, the outcome in data set [8] was inactive. In [11], the result was Active.
Take `O=C(NC1CC1)c1cc2c(s1)-c1ccccc1N(C(=O)c1ccc(NC(=O)c3cccnc3N3CC4(CCOCC4)C3)cc1)CC2`: the concentration for half-maximal inhibition (IC50) is 286 nM in data set [1] and 2.2 nM in [3]. The CC50 in data set [2] came out at 6410 nM.
On to `N#Cc1cccc2[nH]c(-c3cc4c(s3)-c3ccccc3N(C(=O)c3ccc(NC(=O)c5cccnc5N5CC6(CCOCC6)C5)cc3)CC4)nc12`, for which the concentration for half-maximal inhibition (IC50) in [1] worked out at 69 nM; in [3] it was 0.6 nM. The same molecule had a CC50 in data set [2] greater than 14400 nM.
Turning to `O=C(Nc1ccc(C(=O)N2CCc3cc(-c4nc5ccccc5o4)sc3-c3ccccc32)cc1)c1cccnc1N1CC2(CCOCC2)C1`, the values for the IC50 in [1] and in data set [3] were greater than 1500 nM and 56 nM, respectively. In data set [2], this molecule returned a cytotoxic concentration (CC50) greater than 14900 nM.
Regarding `CCc1cnc(N2CC3(CCOCC3)C2)c(C(=O)Nc2ccc(C(=O)N3CCc4cc(-c5nc6ccccc6[nH]5)sc4-c4ccccc43)cc2)c1`, the figures for the IC50 in data set [1] and in data set [3] were 13.3 nM and 0.7 nM, respectively. In [2], this molecule gave a half-maximal cytotoxic concentration (CC50) greater than 14300 nM.
`O=C(Nc1ccc(C(=O)N2CCc3cc(-c4nc5ccccc5[nH]4)sc3-c3ccccc32)cc1)c1cccnc1N1CC2(CCOCC2)C1`: the results for the IC50 in data set [1] and in data set [3] were 59.8 nM and 0.8 nM, respectively. Also, in data set [2], the CC50 is greater than 14900 nM.
For `O=C(Nc1ccc(C(=O)N2CCc3cc(-c4nc5c(C(F)(F)F)cccc5[nH]4)sc3-c3ccccc32)cc1)c1cccnc1N1CC2(CCOCC2)C1`, in that order: 38.8 nM, 0.6 nM and greater than 13600 nM.
For `Cc1cnc(N2CC3(CCOCC3)C2)c(C(=O)Nc2ccc(C(=O)N3CCc4cc(-c5cn6ccccc6n5)sc4-c4ccccc43)cc2)c1`, in that order: 14.4 nM, 1.8 nM and greater than 14600 nM.
For the molecule `O=C(Nc1ccc(C(=O)N2CCc3cc(-c4nc5c(Cl)cccc5[nH]4)sc3-c3ccccc32)cc1)c1cccnc1N1CC2(CCOCC2)C1`, the IC50 in data set [1] is 30.7 nM; in data set [3], 0.8 nM. In data set [2], this molecule had a CC50 greater than 14200 nM.
Regarding `Cc1ccnc(N2CC3(CCOCC3)C2)c1C(=O)Nc1ccc(C(=O)N2CCc3cc(-c4nc5ccccc5[nH]4)sc3-c3ccccc32)cc1`, the IC50 in data set [1] was greater than 1470 nM.
Consider `Cc1cccc2[nH]c(-c3cc4c(s3)-c3ccccc3N(C(=O)c3ccc(NC(=O)c5cccnc5N5CC6(CCOCC6)C5)cc3)CC4)nc12`, for which the IC50 in data set [1] came out at 52.9 nM; in [3], 0.6 nM. Moreover, the CC50 in data set [2] was greater than 14600 nM.
Taken in the same sequence, the figures for `Cc1cnc(N2CC3(CCOCC3)C2)c(C(=O)Nc2ccc(C(=O)N3CCc4cc(-c5nc(C)c(C)[nH]5)sc4-c4ccccc43)cc2)c1` were 6.2 nM, 1.6 nM and greater than 15100 nM.
For `N#Cc1ccc2[nH]c(-c3cc4c(s3)-c3ccccc3N(C(=O)c3ccc(NC(=O)c5cccnc5N5CC6(CCOCC6)C5)cc3)CC4)nc2c1`, in that order: 162 nM, 0.5 nM and greater than 14400 nM.
For `O=C(Nc1ccc(C(=O)N2CCc3cc(-c4nc5ccccc5[nH]4)sc3-c3ccccc32)cc1)c1ccc(C(F)(F)F)nc1N1CC2(CCOCC2)C1`, in that order: greater than 1360 nM, 7.3 nM and greater than 13600 nM.
Take `O=C(Nc1ccccc1)c1cc2c(s1)-c1ccccc1N(C(=O)c1ccc(NC(=O)c3cccnc3N3CC4(CCOCC4)C3)cc1)CC2`: the IC50 in data set [1] was determined as 283 nM; in [3] it was 0.5 nM. For the same molecule, the 50% cytotoxic concentration (CC50) in data set [2] was greater than 14900 nM.
Taken in the same sequence, the figures for `CC(C)c1cnc(N2CC3(CCOCC3)C2)c(C(=O)Nc2ccc(C(=O)N3CCc4cc(-c5nc6ccccc6[nH]5)sc4-c4ccccc43)cc2)c1` were greater than 1410 nM, 5.7 nM and greater than 14100 nM.
Take `O=C(Nc1ccc(C(=O)N2CCc3cc(-c4nc5cc(C(F)(F)F)ccc5[nH]4)sc3-c3ccccc32)cc1)c1cccnc1N1CC2(CCOCC2)C1`: the 50% inhibitory concentration (IC50) in data set [1] was greater than 1360 nM; in data set [3] it was 3.1 nM. The same molecule gave a cytotoxic concentration (CC50) in [2] greater than 13600 nM.

For orientation: IC50 means the concentration at which inhibition is half-maximal. As a reminder, the CC50 is the concentration that lowers cell viability or growth by half. Lower therefore signals harm at low concentration.

For the origin of these results see ChEMBL document CHEMBL4038291, “Discovery of novel benzothienoazepine derivatives as potent inhibitors of respiratory syncytial virus” (Bioorg Med Chem Lett, 2017).
